# Experimental data reported in ChEMBL document CHEMBL3217642, “Mechanistic insight into inhibition of two-component system signaling” (Medchemcomm, 2013).
# Calls of active or inactive are those of the source. The rule behind the calls is not given here.
# Assays:
# Thermotoga maritima [1] = assay: Displacement of BODIPY-FL-ATP-gamma-S from Thermotoga maritima histidine kinase HK853 at 1 mM to 600 uM
# Method in brief: (§1)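 Purified HK853 (600 ng) in 50 mM Tris–HCl, 0.2 M KCl, 5 mM MgCl2, pH 7.8 preincubated 30 min with varied analogue concentrations (DMSO ≤5% v/v), then labeled with BODIPY-FL-ATPγS (2 μM final), 1 h RT in dark. Quenched with SDS loading buffer (unheated), resolved by SDS-PAGE, fluorescence band intensity integrated; gels then coomassie stained.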
# [2] = Inhibition of Thermotoga maritima histidine kinase HK853 autophosphorylation; method in brief: as §1
# Thermotoga maritima [3] = assay: Induction of Thermotoga maritima histidine kinase HK853 aggregation up to 1000 uM by gel based assay
# Method in brief: (§2)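 Purified HK853 (0.44 μM) in 20 mM HEPES pH 7.5, with or without 0.1% final Triton X-100, incubated with varied analogue concentrations (DMSO ≤5% v/v) 4 h RT. Read by native-PAGE with silver staining (band disappearance), and by SDS-PAGE after BS3 crosslinking (100-fold molar excess, 2 h RT, quenched with 20 mM ammonium bicarbonate) with silver staining.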
# [4] = Binding affinity to Thermotoga maritima histidine kinase HK853 by STD-NMR analysis
# Thermotoga maritima [5] = assay: Inhibition of Thermotoga maritima histidine kinase HK853 autophosphorylation at 10 mM; method in brief: as §1
# Thermotoga maritima [6] = assay: Binding affinity to Thermotoga maritima histidine kinase HK853 D411A mutant by STD-NMR analysis
# Thermotoga maritima [7] = assay: Inhibition of Thermotoga maritima histidine kinase HK853 autophosphorylation up to 10 mM; method in brief: as §1
# Thermotoga maritima [8] = assay: Binding affinity to Thermotoga maritima histidine kinase HK853 by STD-NMR analysis in presence of ADP
# Thermotoga maritima [9] = assay: Induction of Thermotoga maritima histidine kinase HK853 aggregation up to 10 mM by gel based assay; method in brief: as §2
SMILES,inhibition (Thermotoga maritima [1]),IC50 [2],Kd [4],also measured
C/C(=C/CC(C)(C)/C=C/C(=O)N[C@@H](Cc1c[nH]c2ccccc12)C(=O)O)CC/C=C(\C)Br,,44 µM,,
CCCN(C(=O)/C(C#N)=C(/C)O)c1nc(-c2ccc(C(C)(C)C)cc2)cs1,,30 µM,,
N=C(N)NCCc1ccc(O)cc1,,,2410 µM,inhibition (Thermotoga maritima [3]): inactive; inhibition (Thermotoga maritima [5]): inactive; Activity (Thermotoga maritima [6]): inactive
CS(=O)(=O)c1ccc(CCNC(=N)N)cc1,,,580 µM,inhibition (Thermotoga maritima [7]): Active; Activity (Thermotoga maritima [8]): inactive; Activity (Thermotoga maritima [9]): inactive

# Now from value to molecule, other results behind:
inhibition (Thermotoga maritima [1]),IC50 [2],SMILES,Kd [4],also measured
Active,,CCCCCCCCCCOc1ccc(CCNC(=N)N)cc1,,
Active,,CCCCCCCOc1ccc(CCNC(=N)N)cc1,,
